For data set [1], the system named is SK-N-SH. Kind of data set: Antiproliferative activity against human SK-N-SH cells at 100 uM after 48 hts by MTT assay. It counts as functional. Background: Tetrazolium dyes change colour on reduction, which living cells bring about.
Data set [2] in a line: Inhibition of P-gp in MDCK-MDR1 cells by calcein-AM assay. It counts as cell-based, Canis lupus familiaris. The procedure, abridged: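 MDCK-MDR1 cells overexpressing P-gp, grown in high-glucose DMEM with 10% FBS, were seeded at 50 000 cells/well and left overnight to reach confluence. Compound preincubated 30 min at 37 °C, then calcein-AM (2.5 μM final) added for a further 30 min. Cells washed with ice-cold PBS and fluorescence read at ex 485/em 535 nm relative to untreated cells. EC50 fitted from % fluorescence increase versus log dose.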

Data set [3] has as its target Sigma non-opioid intracellular receptor 1 (Cavia porcellus, UniProt Q60492). The experiment in a line: Displacement of [3H]-(+)-pentazocine from sigma 1 receptor in Dunkin guinea pig brain membrane without cerebellum. It counts as cell membranes.
The nature of data set [4]: Displacement of [3H]DTG from sigma 2 receptor in Wistar Hannover rat liver membrane in presence of (+)-pentazocine. It counts as cell membranes. A general note: Loss of bound radioactivity is the signal in a displacement assay; it reports binding, not function.
Data set [5] can be described thus: Octanol-aqueous phases partition coefficient, log D of the compound at pH 7.4. It counts as physicochemical. To be noted: octanol/aqueous phase.
Data set [6] concerns SK-N-SH. The experiment in a line: Antiproliferative activity against human SK-N-SH cells after 48 hts by MTT assay. It counts as functional, cell-based. The procedure, abridged: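 SK-N-SH neuroblastoma cells grown in RPMI 1640 with 10% FBS, glutamine, pyruvate and nonessential amino acids at 37 °C, 5% CO2. Seeded at 30 000 cells/well, then exposed next day to drug (0.1 μM-100 μM; solvent controls included). MTT 0.5 mg/mL added for 3 h at 37 °C after 48 h exposure, formazan dissolved in DMSO, absorbance read at 570 and 630 nm. EC50 from nonlinear curve fitting; means of ≥2 experiments.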

Data set [7] can be described thus: Lipophilicity, log P of the compound. It counts as physicochemical. To be noted: octanol/water.
The target of data set [8] is Sigma non-opioid intracellular receptor 1 (Cavia porcellus) (UniProt Q60492). The experiment in a line: Displacement of [3H]-(+)-pentazocine from sigma 1 receptor in Dunkin guinea pig brain membrane without cerebellum at 10^-12M. It counts as cell membranes. In a few lines: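 σ1 binding with (+)-[3H]-pentazocine on guinea pig brain membranes lacking cerebellum; percent inhibition of specific binding recorded at a single 10-12 M test concentration. Means of ≥3 separate experiments.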
Chain of Sigma non-opioid intracellular receptor 1 (Cavia porcellus) (Q60492 whole entry): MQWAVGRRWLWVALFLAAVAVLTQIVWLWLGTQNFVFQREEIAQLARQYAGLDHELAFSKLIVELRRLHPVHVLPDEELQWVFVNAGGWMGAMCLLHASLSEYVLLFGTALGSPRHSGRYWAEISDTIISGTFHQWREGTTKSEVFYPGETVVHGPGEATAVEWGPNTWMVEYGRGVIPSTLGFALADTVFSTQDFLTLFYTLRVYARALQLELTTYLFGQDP

Broadly, the inhibition is the drop in the measured response relative to a control, in per cent. A higher inhibition goes with a response far below the control. What is called EC50 is the concentration that produces a half-maximal response. As usually defined, the Ki is a dissociation constant, usually derived from enzyme kinetics or from competition with a known ligand. Usually logD stands for lipophilicity at a set pH, counting ionised and neutral species. Higher therefore signals higher lipophilicity. Usually logP stands for a log measure of how a compound divides between an organic and an aqueous phase.

Chain of Sigma non-opioid intracellular receptor 1 (Q60492 whole entry): as above

As to `COc1cccc2c1CCC[C@H]2OCCN1CCN(C2CCCCC2)CC1`, at 100 µM the inhibition in data set [1] was 91%. Besides, the EC50 in data set [2] was 5300 nM. The Ki came to 2.17 nM in data set [3] and 11.1 nM in data set [4].
As to `COc1cccc2c(OCCN3CCN(C4CCCCC4)CC3)cccc12`, in data set [5], the logD is 2.88. Further, the figures for the EC50 in data set [6] and in data set [2] were 41600 nM and 3400 nM, respectively. The logP in data set [7] was 3.94. The Ki in data set [4] is 2.4 nM. The same compound had an inhibition in data set [8] of 65%.
As to `COc1cccc2c1CCC[C@H]2CCCN1CCN(C2CCCCC2)CC1`, the EC50 in data set [6] is 9370 nM; in data set [2] it was 3800 nM. Further, in data set [4], the Ki was 1.18 nM.
On to `COc1cccc2c1CCC[C@@H]2NC(=O)CN1CCN(C2CCCCC2)CC1`, for which the inhibition at 100 µM in data set [1] worked out at 100%. In data set [2], the EC50 was 8100 nM. For the same compound, the Ki came out at 94.6 nM in data set [3] and 5.92 nM in data set [4].
The like results for `COc1cccc2c1CCC[C@@H]2NCCN1CCN(C2CCCCC2)CC1` were, in that order, 33%, 3200 nM, 23.3 nM and 8.52 nM.
In data set [5], `COc1cccc2c1CCCC2CCCN1CCN(C2CCCCC2)CC1` (racemic) returned a logD of 3.99. The EC50 in data set [6] was 9040 nM; in data set [2], 3000 nM. The logP in data set [7] stood at 5.08. Moreover, the Ki in data set [4] turned out to be 0.68 nM.
With `COc1cccc2c1CCC[C@H]2NC(=O)CN1CCN(C2CCCCC2)CC1`, 100 µM produced 100% inhibition in data set [1]. The EC50 in data set [2] is 6600 nM. The Ki amounted to 20.4 nM in data set [3] and 10.1 nM in data set [4].
For the compound `COc1cccc2c1CCCC2NCCN1CCN(C2CCCCC2)CC1` (racemic), the logD in data set [5] was determined as 0.89. The inhibition at 100 µM in data set [1] came to 48%. Further, the EC50 in data set [2] is 10000 nM. Also, the Ki in data set [3] was determined as 23.9 nM; in data set [4], 8.49 nM. For the same compound, the log partition coefficient (logP) in data set [7] came to 3.05.
With `COc1cccc2c1CCC[C@@H]2CCCN1CCN(C2CCCCC2)CC1`, the values for the concentration giving a half-maximal response (EC50) in data set [6] and in data set [2] were 9070 nM and 4400 nM, respectively. Moreover, in data set [4], the Ki was 0.49 nM.
Compound `COc1cccc2c1CCCC2OCCN1CCN(C2CCCCC2)CC1` (racemic) registered an inhibition at 100 µM in data set [1] of 72%. The half-maximal effective concentration (EC50) in data set [2] was 2400 nM. Further, the figures for the inhibition constant (Ki) in data set [3] and in data set [4] were 3.9 nM and 9.03 nM, respectively.
The compound `COc1cccc2c(NCCN3CCN(C4CCCCC4)CC3)cccc12` yielded a logD in data set [5] of 2.88. Besides, the values for the EC50 in data set [6] and in data set [2] were 44000 nM and 3600 nM, respectively. Besides, the inhibitory constant (Ki) in data set [3] came out at 5.44 nM; in data set [4], 18.5 nM. For the same compound, the logP in data set [7] was found to be 4.08.
For `COc1cccc2c1CCCC2N(C)CCN1CCN(C2CCCCC2)CC1` (racemic), the pH-dependent lipophilicity (logD) in data set [5] worked out at 1.83. In data set [1], at 100 µM the inhibition was 82%. Besides, the EC50 in data set [2] is 8800 nM. Also, the figures for the Ki in data set [3] and in data set [4] were 4.17 nM and 15.3 nM, respectively. Moreover, the logP in data set [7] stood at 4.83.
`COc1cccc2c1CCC[C@@H]2OCCN1CCN(C2CCCCC2)CC1` came in with an inhibition at 100 µM in data set [1] of 93%. For the same compound, the EC50 in data set [2] is 1700 nM. In addition, the Ki in data set [3] amounted to 3.24 nM; in data set [4], 4.71 nM.
In data set [1], `COc1cccc2c1CCC[C@H]2NCCN1CCN(C2CCCCC2)CC1` gave an inhibition at 100 µM of 31%. Further, the EC50 in data set [2] was 9800 nM. The Ki in data set [3] amounted to 13.6 nM; in data set [4], 14.4 nM.
In the case of `COc1cccc2c1OCCC2CCCN1CCN(C2CCCCC2)CC1` (racemic), the inhibition at 100 µM in data set [1] came out at 100%. In addition, the EC50 in data set [2] is 5200 nM. Besides, the inhibition constant Ki in data set [3] turned out to be 12.5 nM; in data set [4], 9.72 nM.
For `COc1cccc2c1CCCC2NC(=O)CN1CCN(C2CCCCC2)CC1` (racemic), the logD in data set [5] is 2.38. The compound further came in with an inhibition at 100 µM in data set [1] of 68%. In addition, the concentration giving a half-maximal response (EC50) in data set [2] is 8800 nM. In addition, the Ki in data set [3] was determined as 12.6 nM; in data set [4], 13.3 nM. This compound yielded a logP in data set [7] of 3.69.
Consider `COc1cccc2c(NC(=O)CN3CCN(C4CCCCC4)CC3)cccc12`, for which the logD in data set [5] is 2.18. In data set [1], this compound yielded an inhibition at 100 µM of 75%. Further, the EC50 in data set [2] is 9100 nM. Further, the Ki stood at 42.6 nM in data set [3] and 23.2 nM in data set [4]. In data set [7], this compound displayed a logP of 3.44.

(Values after ChEMBL document CHEMBL1671780, “Analogues of σ receptor ligand 1-cyclohexyl-4-[3-(5-methoxy-1,2,3,4-tetrahydronaphthalen-1-yl)propyl]piperazine (PB28) with added polar functionality and reduced lipophilicity for potential use as positron emission tomography radiotracers” (J Med Chem, 2011).)
